Measurements as given in ChEMBL document CHEMBL1140585, “Synthesis and antioxidant properties of substituted 3-benzylidene-7-alkoxychroman-4-ones” (Bioorg Med Chem Lett, 2007).
Active and inactive are the calls of the source. No cut-off for these calls is given here.

What was measured:
[1] = system: Radical scavenging activity; test: Antioxidant activity assessed as DPPH free radical scavenging activity; type: functional
In short: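 DPPH in methanol (150 µM) incubated with various compound concentrations at 37 C for 30 min; absorbance read at 517 nm. Percent scavenging = 100 × (Abs control − Abs compound)/Abs control; IC50 obtained by linear regression of percent inhibition against concentration.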

[2] = Antioxidant activity at 100 ug by ferric reducing antioxidant power assay; type: functional
In short: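 FRAP reagent: 10 vol 300 mM acetate buffer pH 3.6, 1 vol 10 mM TPTZ in 40 mM HCl, 1 vol 20 mM FeCl3, diluted to 1/3 with methanol, pre-warmed to 37 C. Diluted compound mixed with reagent, 8 min at 37 C, absorbance at 593 nm against methanol blank; expressed as lM ferric reduced to ferrous, calibrated with known ferrous ion.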

Brain = test: Antioxidant activity in Wistar rat brain assessed as inhibition of lipid peroxidation; type: functional, tissue-based
In short: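 Brain homogenate (10% w/v) of young adult male Wistar rats in 0.15 M KCl, 800g 10 min supernatant. Compounds in DMSO at varying amounts; peroxidation started with FeCl3 plus ascorbic acid, 20 min at 37 C. Stopped with phosphotungstic acid and thiobarbituric acid, heated 100 C 10 min, n-butanol extract read by fluorescence (ex 515/em 555 nm); IC50 from log dose–inhibition curve.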

Structure (SMILES): Cc1c(C)c2c(c(C)c1O)CCC(C)(C(=O)O)O2 (stereo unspecified) [TROLOX]
- IC50 [1]: 36.3 µM
- Activity [2]: 41.9
- IC50 (Brain): 41.6 µM

Structure (SMILES): COc1ccc2c(c1)OC/C(=C\c1cc(OC)c(O)c(OC)c1)C2=O
- IC50 [1]: 30.8 µM
- Activity [2]: 61.6
- IC50 (Brain): 11 µM

Structure (SMILES): COc1ccc2c(c1)OC/C(=C\c1ccc(O)c(O)c1)C2=O
- IC50 [1]: 27.2 µM
- Activity [2]: 71.6
- IC50 (Brain): 12.1 µM

Structure (SMILES): CCCCOc1ccc2c(c1)OC/C(=C\c1ccc(O)c(O)c1)C2=O
- IC50 [1]: 24.5 µM
- Activity [2]: 44.6
- IC50 (Brain): 11 µM

Structure (SMILES): COc1ccc(/C=C2\COc3cc(OC)ccc3C2=O)cc1
- IC50 [1]: > 100 µM
- Activity [2]: inactive
- IC50 (Brain): > 100 µM

Structure (SMILES): CCOc1ccc2c(c1)OC/C(=C\c1ccc(O)c(O)c1)C2=O
- IC50 [1]: 24.3 µM
- Activity [2]: 62.7
- IC50 (Brain): 11.9 µM

Structure (SMILES): CCCOc1ccc2c(c1)OC/C(=C\c1ccc(O)c(O)c1)C2=O
- IC50 [1]: 25.4 µM
- Activity [2]: 53.8
- IC50 (Brain): 11.4 µM

Structure (SMILES): COc1ccc2c(c1)OC/C(=C\c1ccc(O)cc1)C2=O
- IC50 [1]: > 100 µM
- Activity [2]: inactive
- IC50 (Brain): > 100 µM

Structure (SMILES): COc1ccc2c(c1)OC/C(=C\c1ccccc1OC)C2=O
- IC50 [1]: > 100 µM
- Activity [2]: inactive
- IC50 (Brain): > 100 µM

Structure (SMILES): COc1cccc(/C=C2\COc3cc(OC)ccc3C2=O)c1
- IC50 [1]: > 100 µM
- Activity [2]: inactive
- IC50 (Brain): > 100 µM

Structure (SMILES): O=C1/C(=C/c2ccc(O)cc2)COc2cc(O)ccc21
- IC50 [1]: > 100 µM
- Activity [2]: inactive
- IC50 (Brain): > 100 µM

Structure (SMILES): O=C1/C(=C/c2ccc(O)c(O)c2)COc2cc(O)ccc21 [SAPPANONE A]
- IC50 [1]: 35 µM
- Activity [2]: 49.3
- IC50 (Brain): 14.3 µM
